Assay results from ChEMBL document CHEMBL4819106, “Aminopyrazole based CDK9 PROTAC sensitizes pancreatic cancer cells to venetoclax” (Bioorg Med Chem Lett, 2021).
Blank lines part the entries; values can stand above or below the molecule they belong to. Calls of active or inactive are those of the source. The rule behind the calls is not given here.

Assays:
[1] = molecular target: T1, Protein cereblon/Cyclin-dependent kinase 9 (Homo sapiens, UniProt P50750+Q96SW2); assay: Protac activity at CDK9/CRBN in human HEK293 cells assessed as degradation of CDK9 at 0.01 to 10 uM incubated for 24 hrs by Western blot analysis; assay type: cell-based; conditions: dose 0.01-10 µM
Summary of the method: (§1)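 HEK293 cells were treated with increasing concentrations (0.01–10 μM) for 24 hr. Lysates were analysed by western blot for CDK9 degradation.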
Target sequence in this assay (P50750 whole entry, looked up): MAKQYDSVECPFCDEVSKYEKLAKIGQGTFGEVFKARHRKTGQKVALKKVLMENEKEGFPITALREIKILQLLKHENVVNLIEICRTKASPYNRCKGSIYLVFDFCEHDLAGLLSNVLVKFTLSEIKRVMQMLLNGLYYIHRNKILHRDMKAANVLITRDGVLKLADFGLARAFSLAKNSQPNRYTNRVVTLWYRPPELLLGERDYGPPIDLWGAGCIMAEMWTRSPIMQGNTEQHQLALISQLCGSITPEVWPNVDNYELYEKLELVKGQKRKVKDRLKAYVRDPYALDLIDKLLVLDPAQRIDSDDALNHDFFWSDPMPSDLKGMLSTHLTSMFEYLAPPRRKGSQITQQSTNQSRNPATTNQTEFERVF
Target sequence in this assay (Q96SW2 whole entry, looked up): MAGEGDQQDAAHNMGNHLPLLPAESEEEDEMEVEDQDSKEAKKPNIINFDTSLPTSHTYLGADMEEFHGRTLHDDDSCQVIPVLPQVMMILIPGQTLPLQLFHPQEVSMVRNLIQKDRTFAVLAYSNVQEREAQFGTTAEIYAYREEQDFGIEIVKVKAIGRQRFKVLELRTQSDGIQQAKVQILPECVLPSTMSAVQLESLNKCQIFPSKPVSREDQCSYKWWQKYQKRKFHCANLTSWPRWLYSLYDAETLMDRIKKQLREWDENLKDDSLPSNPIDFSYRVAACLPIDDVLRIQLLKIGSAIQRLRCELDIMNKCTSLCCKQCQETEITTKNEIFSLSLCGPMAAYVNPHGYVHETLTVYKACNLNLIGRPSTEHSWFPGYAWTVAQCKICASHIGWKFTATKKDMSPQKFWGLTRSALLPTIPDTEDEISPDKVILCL

MIA PaCa-2 = assay: Antiproliferative activity against human MIA PaCa-2 cells assessed as cell growth inhibition at 5 uM measured after 3 days by Prestoblue assay relative to control; assay type: functional; conditions: MIA PaCa-2, 72 h, time 3 day, read-out: GI
Summary of the method: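 MiaPaCa2 cells were exposed for 3 days to single agents (Bcl2-family inhibitors or CDK9 degrader) at equimolar concentration. Viability was read by PrestoBlue.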

[2] = molecular target: T1, Protein cereblon/Cyclin-dependent kinase 9; assay: Protac activity at CDK9/CRBN in human HEK293 cells assessed as degradation of CDK9 incubated for 24 hrs by Western blot analysis; assay type: cell-based; summary of the method: as §1
Target sequence in this assay (P50750 whole entry): as the sequence (P50750 whole entry, looked up) above
Target sequence in this assay (Q96SW2 whole entry): as the sequence (Q96SW2 whole entry, looked up) above

[3] = molecular target: T2, Cyclin-dependent kinase 5 (Homo sapiens, UniProt Q00535); assay: Inhibition of CDK5 (unknown origin)
[4] = molecular target: T3, Cyclin-dependent kinase 9 (Homo sapiens, UniProt P50750); assay: Inhibition of CDK9 (unknown origin)
[5] = molecular target: T2, Cyclin-dependent kinase 5; assay: Binding affinity to CDK5 (unknown origin)
[6] = molecular target: T3, Cyclin-dependent kinase 9; assay: Binding affinity to CDK9 (unknown origin)

T2 sequence (Q00535 whole entry): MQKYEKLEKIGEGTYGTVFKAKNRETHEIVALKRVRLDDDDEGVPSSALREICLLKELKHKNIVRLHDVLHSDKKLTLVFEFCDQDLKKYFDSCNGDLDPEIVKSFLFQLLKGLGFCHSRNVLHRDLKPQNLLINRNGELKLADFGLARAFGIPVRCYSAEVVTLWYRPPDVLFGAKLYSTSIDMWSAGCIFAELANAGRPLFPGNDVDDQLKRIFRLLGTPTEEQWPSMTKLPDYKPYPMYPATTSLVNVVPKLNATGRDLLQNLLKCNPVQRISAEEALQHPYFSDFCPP
T3 sequence (P50750 whole entry): as the sequence (P50750 whole entry, looked up) above

- Activity [1]: inactive
Compound: O=C(COCCOCCOCCOc1ccc(CC(=O)Nc2cc(C3CCC3)[nH]n2)cc1)NCCCCNc1cccc2c1C(=O)N(C1CCC(=O)NC1=O)C2=O (centres undefined)

- Activity [1]: inactive
Compound: O=C(COCCOCCOCCOc1cccc(CC(=O)Nc2cc(C3CCC3)[nH]n2)c1)NCCOCCOCCNc1cccc2c1C(=O)N(C1CCC(=O)NC1=O)C2=O (centres undefined)

- Activity [1]: inactive
Compound: O=C(COc1ccc(CC(=O)Nc2cc(C3CCC3)[nH]n2)cc1)NCCOCCOCCNc1cccc2c1C(=O)N(C1CCC(=O)NC1=O)C2=O (centres undefined)

Further lines, the molecule ahead of its results:

Compound: CC1(C)CCC(c2ccc(Cl)cc2)=C(CN2CCN(c3ccc(C(=O)NS(=O)(=O)c4ccc(N[C@H](CCN5CCOCC5)CSc5ccccc5)c(S(=O)(=O)C(F)(F)F)c4)cc3)CC2)C1 [NAVITOCLAX]
- inhibition of growth at 5 µM (MIA PaCa-2): 50%

Compound: O=C(COc1ccc(CC(=O)Nc2cc(C3CCC3)[nH]n2)cc1)NCCCCCCCCNc1cccc2c1C(=O)N(C1CCC(=O)NC1=O)C2=O (centres undefined)
- DC50 [2]: 1000 nM

Compound: COc1ccc(CC(=O)Nc2cc(C3CCC3)[nH]n2)cc1
- IC50 [3]: 32 nM
- IC50 [4]: 1080 nM
- Kd [5]: 230 nM
- Kd [6]: 1060 nM
